Experimental data from ChEMBL document CHEMBL4270594, “Design, synthesis and pharmacological evaluation of new 3-(1H-benzimidazol-2-yl)quinolin-2(1H)-one derivatives as potential antitumor agents” (Eur J Med Chem, 2018).
Activity calls are given as the source filed them. The rule behind the calls is not given here.

Key:
Mus musculus [1] = experiment: Downregulation of APAF-1 protein expression in tumor tissues of Balb/c nude mouse xenografted with human Bel7404 cells at 25 to 50 mg/kg, ip bid for 20 days measured on day 21 by Western blot analysis; type: functional, organism-based
BEL-7404 tumor cell line [2] = experiment: Antitumor activity against human Bel7404 cells xenografted in Balb/c nude mouse assessed as relative tumor volume increment rate at 50 mg/kg, ip bid for 20 days measured on day 21 post last dose relative to control; type: functional
Mus musculus [3] = experiment: Downregulation of caspase-9 protein expression in tumor tissues of Balb/c nude mouse xenografted with human Bel7404 cells at 25 to 50 mg/kg, ip bid for 20 days measured on day 21 by Western blot analysis; type: functional, organism-based
BEL-7404 tumor cell line [4] = experiment: Cell cycle arrest in human Bel7404 cells assessed as accumulation at G2-phase at 9 uM after 48 hrs by propidium iodide staining based flow cytometry (reference value: 18.84%); type: functional
BEL-7404 tumor cell line [5] = experiment: Antitumor activity against human Bel7404 cells xenografted in Balb/c nude mouse assessed as induction of necrosis at 25 to 50 mg/kg, ip for 20 days measured on day 21 post last dose by hematoxylin and eosin staining based microscopic method; type: functional, organism-based
BEL-7404 tumor cell line [6] = experiment: Cell cycle arrest in human Bel7404 cells assessed as accumulation at G1-phase at 9 uM after 48 hrs by propidium iodide staining based flow cytometry (reference value: 59.16%); type: functional
BEL-7404 tumor cell line [7] = experiment: Antitumor activity against human Bel7404 cells xenografted in Balb/c nude mouse assessed as tumor growth inhibition at 50 mg/kg, ip bid for 20 days measured on day 21 post last dose relative to control; type: functional; settings: BEL-7404, ip, read-out: TGI
HepG2 [8] = experiment: Cell cycle arrest in human HepG2 cells assessed as accumulation at G2-phase at 10 uM after 48 hrs by propidium iodide staining based flow cytometry (reference value: 19.04%); type: functional
HepG2 [9] = experiment: Induction of ROS in human HepG2 cells at 6 to 10 uM by DAPI staining based fluorescence microscopic method; type: functional, cell-based
HepG2 [10] = experiment: Cell cycle arrest in human HepG2 cells assessed as accumulation at G1-phase at 6 uM after 48 hrs by propidium iodide staining based flow cytometry (reference value: 50.47%); type: functional
HepG2 [11] = experiment: Induction of apoptosis in human HepG2 cells assessed as early apoptotic cells at 6 uM after 24 hrs by Annexin V-FITC/ propidium iodide staining based flow cytometry (reference value: 6.5%); type: functional
HepG2 [12] = experiment: Induction of apoptosis in human HepG2 cells assessed as necrotic cells at 8 uM after 24 hrs by Annexin V-FITC/ propidium iodide staining based flow cytometry (reference value: 0.28%); type: functional
HepG2 [13] = experiment: Upregulation of p53 protein expression in human HepG2 cells at 8 uM after 12 hrs by Western blot analysis; type: functional, cell-based
HepG2 [14] = experiment: Downregulation of Bcl2 protein expression in human HepG2 cells at 6 to 10 uM after 12 hrs by Western blot analysis; type: functional, cell-based
HepG2 [15] = experiment: Induction of apoptosis in human HepG2 cells assessed as live cells at 10 uM after 24 hrs by Annexin V-FITC/ propidium iodide staining based flow cytometry (reference value: 91.31%); type: functional
HepG2 [16] = experiment: Upregulation of p21 protein expression in human HepG2 cells at 6 to 10 uM after 12 hrs by Western blot analysis; type: functional, cell-based
Outline: (§1)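 HepG2 cell lysates after compound treatment analyzed by western blot for the target protein, compared with untreated negative control.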

HepG2 [17] = experiment: Induction of apoptosis in human HepG2 cells assessed as late apoptotic cells at 6 uM after 24 hrs by Annexin V-FITC/ propidium iodide staining based flow cytometry (reference value: 1.91%); type: functional
HepG2 [18] = experiment: Induction of apoptosis in human HepG2 cells assessed as morphological changes at 6 to 10 uM after 12 hrs by […] staining based fluorescence microscopic method; type: functional, cell-based
Outline: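 HepG2 cells treated for 12 h, stained with Hoechst 33258 and viewed by fluorescence microscopy for nuclear blue fluorescence and apoptotic morphology, compared with untreated cells.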

HepG2 [19] = experiment: Induction of intracellular calcium level in human HepG2 cells at 6 to 10 uM after 24 hrs by Fluo3-AM staining based fluorescence microscopic method; type: functional, cell-based
HepG2 [20] = experiment: Induction of ROS in human HepG2 cells at 6 to 10 uM by DCFH-DA staining based fluorescence microscopic method; type: functional, cell-based
HepG2 [21] = experiment: Cell cycle arrest in human HepG2 cells assessed as accumulation at G2-phase at 8 uM after 48 hrs by propidium iodide staining based flow cytometry (reference value: 19.04%); type: functional
Mus musculus [22] = experiment: Upregulation of PARP protein expression in tumor tissues of Balb/c nude mouse xenografted with human NCI-H460 cells at 25 to 50 mg/kg, ip bid for 13 days measured on day 14 by Western blot analysis; type: functional, organism-based
Outline: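 Tumors from NCI-H460 xenografted BALB/c nude mice (25 or 50 mg/kg, vehicle 5% DMSO in saline) collected at day 14; protein levels in tumor tissue determined by western blot versus vehicle control.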

HepG2 [23] = experiment: Upregulation of Bax protein expression in human HepG2 cells at 6 to 10 uM after 12 hrs by Western blot analysis; type: functional, cell-based; outline: as §1
HepG2 [24] = experiment: Upregulation of caspase-9 protein expression in human HepG2 cells at 6 to 10 uM after 12 hrs by Western blot analysis; type: functional, cell-based; outline: as §1
HepG2 [25] = experiment: Induction of apoptosis in human HepG2 cells assessed as early apoptotic cells at 10 uM after 24 hrs by Annexin V-FITC/ propidium iodide staining based flow cytometry (reference value: 6.5%); type: functional
HepG2 [26] = experiment: Induction of apoptosis in human HepG2 cells assessed as pycnosis at 6 to 10 uM after 12 hrs by acridine orange/ethidium bromide staining based fluorescence microscopic method; type: functional, cell-based
Outline: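 HepG2 cells stained with acridine orange/ethidium bromide and examined by fluorescence microscopy; nuclei scored as yellow/green or orange, with pycnosis, membrane blebbing and cell budding taken as apoptotic morphology.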

HepG2 [27] = experiment: Induction of apoptosis in human HepG2 cells assessed as cell budding at 6 to 10 uM after 12 hrs by acridine orange/ethidium bromide staining based fluorescence microscopic method; type: functional
HepG2 [28] = experiment: Induction of apoptosis in human HepG2 cells assessed as live cells at 8 uM after 24 hrs by Annexin V-FITC/ propidium iodide staining based flow cytometry (reference value: 91.31%); type: functional
HepG2 [29] = experiment: Upregulation of p53 protein expression in human HepG2 cells at 6 to 10 uM after 12 hrs by Western blot analysis; type: functional, cell-based; outline: as §1
HepG2 [30] = experiment: Cell cycle arrest in human HepG2 cells assessed as accumulation at S-phase at 10 uM after 48 hrs by propidium iodide staining based flow cytometry (reference value: 30.49%); type: functional
HepG2 [31] = experiment: Cell cycle arrest in human HepG2 cells assessed as accumulation at S-phase at 8 uM after 48 hrs by propidium iodide staining based flow cytometry (reference value: 30.49%); type: functional
HepG2 [32] = experiment: Upregulation of PARP protein expression in human HepG2 cells at 6 to 10 uM after 12 hrs by Western blot analysis; type: functional, cell-based; outline: as §1
HepG2 [33] = experiment: Induction of apoptosis in human HepG2 cells assessed as necrotic cells at 10 uM after 24 hrs by Annexin V-FITC/ propidium iodide staining based flow cytometry (reference value: 0.28%); type: functional

O=c1[nH]c2cc3c(cc2cc1-c1nc2cc(Cl)ccc2[nH]1)OCO3
Activity (Mus musculus [1]): Active | T/C (BEL-7404 tumor cell line [2]): 44.8% | Activity (Mus musculus [3]): Active | Activity (BEL-7404 tumor cell line [4]): 30.58% | Activity (BEL-7404 tumor cell line [5]): Active | Activity (BEL-7404 tumor cell line [6]): 45.76% | inhibition in vivo at 50 mg/kg (BEL-7404 tumor cell line [7]): 44.9%

O=c1[nH]c2ccccc2cc1-c1nc2cc(Cl)ccc2[nH]1
Activity (HepG2 [8]): 49.1% | Activity (HepG2 [9]): Active | Activity (HepG2 [10]): 41.52% | Activity (HepG2 [11]): 20.22% | Activity (HepG2 [12]): 0.32% | Activity (HepG2 [13]): Active | Activity (HepG2 [14]): Active | Activity (HepG2 [15]): 37.3% | Activity (HepG2 [16]): Active | Activity (HepG2 [17]): 10.4% | Activity (HepG2 [18]): Active | Activity (HepG2 [19]): Active | Activity (HepG2 [20]): Active | Activity (HepG2 [21]): 39.71% | Activity (Mus musculus [22]): Active | Activity (HepG2 [23]): Active | Activity (HepG2 [24]): Active | Activity (HepG2 [25]): 45.57% | Activity (HepG2 [26]): Active | Activity (HepG2 [27]): Active | Activity (HepG2 [28]): 53.37% | Activity (HepG2 [29]): Active | Activity (HepG2 [30]): 27.24% | Activity (HepG2 [31]): 29.19% | Activity (HepG2 [32]): Active | Activity (HepG2 [33]): 0.45%
